An excerpt weighted towards active compounds, which were near 2.3% of everything screened.
EWS-Fli block – EWS/Fli transcriptional activity inhibition; A673 NR0B1-luciferase reporter, viability-normalised; AID 651661; inhibition, % at 12.6 µM; 0.67% of 350,000 active;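 active = mean inhibition of at least 50% after viability correction, with every replicate also passing that limit; inconclusive = mean reaches 50% but only one of two replicates passes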;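 note: firefly luciferase signal divided by Alamar Blue viability fluorescence both relative to DMSO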
Xi reactivation – X-chromosome reactivation activator; XiGFP mouse fibroblasts, % GFP-positive cells imaging, 3 d; cells co-treated with 5-aza-dC sensitizer; scaled so ellipticine positive control = 100%; activation, % at 7.58 µM; 0.055% of 360,000 active; AID 743238;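 active = mean normalized replicate activation at least 10% and every replicate at or above 10%; inconclusive = only one of the two criteria met; inactive = mean below 10% and not all replicates reach 10%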;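 note: 0% = median of on-plate neutral control wells and 100% = ellipticine 6 µM median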
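assay system = SV40-immortalized XiGFP fibroblast cells, line 68-5-11 | buffer or medium = DMEM plus 5-aza-dC sensitizer | doses = single-point pinned compound dosing | times = 3-day compound exposure, then 15 min fixation at room temperature | benchmarks = positive control ellipticine, 6 µM final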
FN deposit inh – fibronectin deposition inhibition | AH1F fibroblasts, Alexa488-fibronectin deposition fluorescence, overnight | inhibition, % at 12.6 µM | 0.086% of 350,000 active;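 active = mean inhibition across replicates of 30% or more, regardless of how many single replicates reach that level; inconclusive = mean under 30% yet at least half of replicates reach 30%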;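 note: positive control wells lacked labelled fibronectin entirely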
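Test system: AH1F fibroblast monolayer depositing Alexa488-labelled fibronectin into matrix. Input: 10000 cells per well. Technique: fluorescence, ex 485 nm, em 525 nm. Buffer or medium: DMEM plus 2% serum, read in PBS. Timing: 1 h cell adhesion before compound, then overnight fibronectin incubation. Compound: single dose, pinned. Read-out basis: inhibition from reduced deposited-fibronectin fluorescence.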
TWEAK Fn14 block – blocks TWEAK-Fn14 interaction in a reporter cell assay | TWEAK-stimulated Fn14 reporter cells, luciferase luminescence, 8 h | inhibition, % at 10 µM | 2% of 360,000 active | AID 1159606; in the data active = inhibition above about 50%
TROY signal inh – inhibitors of TROY-dependent NF-kB signaling; inhibition, % at 10 µM; 0.98% of 360,000 active; Q293 LMP1-TROYcd NF-kB luciferase reporter, 4 h; AID 1347056;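 active = compounds whose plate-normalised and pattern-corrected inhibition of the luciferase reporter signal at the single screening dose is 50% or more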
LGR2 inh – inhibitors of bursicon-induced Drosophila LGR2 receptor cAMP signaling; inhibition, % at 9.99 µM; 0.35% of 380,000 active; AID 720647; HEK293 LGR2, CRE-luciferase, bursicon-stimulated, 4 h;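 active = drop in luminescence signal, shown as inhibition above about 50% in the replicate tests, limit read from the data, passing the limit was not always enough; inconclusive = probably only some replicates passing the limit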;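 note: agonist challenge used bursicon conditioned medium at about half maximal strength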
Active calls of the source: *; ? = inconclusive; . = no result shown.

SMILES	EWS-Fli block	Xi reactivation	FN deposit inh	TWEAK Fn14 block	TROY signal inh	LGR2 inh
COCCn1c(C)cc(C(=O)CSc2nnc3ccccn23)c1C	63*	0	0	-13	26	62*
CN(C)P(=O)(Nc1cccc2ccccc12)Nc1cccc2ccccc12	13	0	0	76*	48	11
CC(C)Nc1ncnc2c1cnn2-c1ccc(Cl)cc1	18	0	-1	74*	64*	?
Cc1noc(C)c1NC(=O)Nc1ccc2c(c1)C(=O)N([C@@H](C)CO)C[C@H](C)[C@H](CN(C)Cc1ccc(C(F)(F)F)cc1)O2	.	0	.	.	.	-7
Cc1cccc(NC(=O)c2ccc(S(=O)(=O)N3CCCCC3)cc2)n1	-7	0	38*	15	-25	2
COc1cc(SC)ccc1C(=O)Nc1ncc(C)s1	81*	0	.	100*	83*	102*
O=C(C[C@@H]1C=C[C@@H](NC(=O)c2ccccc2)[C@@H](CO)O1)NCc1ccncn1	-8	0	.	.	.	11
COc1cc(/C=N/NC(=Nc2ccc(C)cc2)c2nc3ccccc3s2)ccc1O	.	.	-7	107*	88*	.
O=C1CSC(=NC(=O)c2ccccc2)N1	8	.	.	69*	-3	21
Oc1ccc(-c2csc(-c3cccnc3)n2)c(O)c1	-40	0	.	54*	-30	?
CCOC(=O)c1sc(NC(=O)c2ccccc2OC)nc1C	86*	0	-2	36	-5	12
CCCc1nc2sc3c(c2c(=O)n1NC(=O)c1ccco1)CC(C)(C)OC3	-4	0	-4	-7	-37	.
CC(C)CC#Cc1ccc2c(c1)O[C@@H](CN(C)C(=O)c1cnccn1)[C@@H](C)CN([C@@H](C)CO)S2(=O)=O	-4	-2	.	.	.	-1
COc1ccc(C(=O)Nc2nc3cc(OC)c(OC)cc3c(=O)[nH]2)cc1	.	.	6	-22	1	.
COc1ccc(COC[C@@]23Oc4ccccc4[C@@H](NC(=S)N2C)[C@H]3CO[Si](C)(C)C(C)(C)C)cc1	-5	.	.	.	.	.
O=C1CCC(C(=O)OCC(=O)c2ccccc2)N1 (stereo unspecified)	-4	0	.	4	10	23
CS(=O)(=O)N1[C@@H]2Cn3c(ccc(-c4ccc(F)cc4)c3=O)[C@H]1[C@@H](C(=O)N1CCOCC1)[C@@H]2CO	-10	0	.	.	.	4
COc1cccc(CNC(=O)CCl)c1	4	0	-5	-2	-4	-1
COc1ccc(CNC(=O)COc2ccc(C(=O)c3ccc(F)cc3)cc2)cc1	14	0	9	28	11	3
CCOC(=O)N1CCN(C(=O)COC(=O)c2cc(Cl)c(O)c(Cl)c2)CC1	3	0	.	72*	17	-26
COc1ccc(C(=O)/C=C/c2cc(OC)c(O)c(OC)c2)c(F)c1	.	0	8	56*	6	22
CCOC(=O)C(=Cc1ccc(-n2cncn2)cc1)C(=O)OCC	17	1	-9	101*	63*	65*
Cc1noc(C)c1S(=O)(=O)N(C)C[C@@H]1OCCCC[C@@H](C)Oc2ccc(NC(=O)Cc3ccccc3)cc2C(=O)N([C@@H](C)CO)C[C@@H]1C	-5	0	.	.	.	-7
N#C/C(=C\C=C\c1ccccc1[N+](=O)[O-])C(=O)NC1CCCCC1	.	.	.	82*	-29	.
CCN=c1scc(C)n1/N=C/c1cc(Br)c(O)c(Br)c1	4	0	1	10	53*	21
SMILES	EWS-Fli block	Xi reactivation	FN deposit inh	TWEAK Fn14 block	TROY signal inh	LGR2 inh
COc1ccc(C(=O)Nc2ccc3c(c2)OCCO3)cc1	.	.	.	50*	27	.
N#C[C@H]1[C@@H](c2ccc(-c3cccc(F)c3)cc2)[C@@H](CO)N1C(=O)NC1CCCCC1	.	0	-9	.	.	33
CCCCc1ccc(-c2nc(-c3ccncc3)no2)cc1	.	.	.	33	-30	.
CCC(=O)N1CC(=O)N2[C@H](CO)[C@H](c3ccc(C#CC4CCCCC4)cc3)[C@@H]2C1	0	0	.	.	.	-15
O=C1CSC(c2ccccn2)N1c1ccc(Cl)c(Cl)c1 (stereo unspecified)	.	.	1	107*	-4	.
O=C(NC(NC(=S)Nc1ccccc1)C(Cl)(Cl)Cl)c1cccc(Cl)c1 (stereo unspecified)	.	.	-7	75*	30	49
CN1C(=O)c2cc(NC(=O)C3CCOCC3)ccc2OC[C@H]2O[C@H](CC(=O)NCc3ccc4c(c3)OCO4)CC[C@@H]21	1	0	-1	.	.	-23
CCC(Oc1ccccc1OC)C(=O)Nc1ccc2c(c1)OCCO2 (stereo unspecified)	3	0	2	59*	29	9
C/C=C/c1ccc([C@@H]2[C@H](CO)N3C(=O)CN(S(=O)(=O)c4ccccc4)C[C@@H]23)cc1	7	0	1	.	.	0
CCCN(C)C[C@H]1Oc2cc(-c3ccccc3)ccc2S(=O)(=O)N([C@H](C)CO)C[C@H]1C	6	0	-3	.	.	14
C[C@@H]1CN([C@H](C)CO)C(=O)c2cc(NC(=O)NC3CCCCC3)ccc2O[C@@H]1CN(C)S(=O)(=O)c1ccccc1	16	0	1	.	.	10
COc1ccc(NC(=O)Nc2ccc3c(c2)C(=O)N([C@@H](C)CO)C[C@@H](C)[C@H](CN(C)Cc2ccc(C(F)(F)F)cc2)OCCCC[C@@H](C)O3)cc1	0	0	-14	.	.	5
CCCN(CCC)CCCNC(=O)c1cc2cc3ccc(OC)cc3nc2o1	.	.	10	-57	-16	.
COc1ccc(/C=N/NC(=O)c2[nH]nc3c2CCc2ccccc2-3)cc1OC	53*	0	-1	20	5	-5
COc1ccc(N/C=C2\C(=O)CCc3c2oc2cc(Cl)c(O)c(Cl)c32)cc1	17	0	-8	0	55*	11
CC(C)NC(=O)Nc1ccc2c(c1)C(=O)N([C@@H](C)CO)C[C@@H](C)[C@@H](CN(C)Cc1ccncc1)OCCCC[C@@H](C)O2	.	0	.	.	.	-5
O=C(Nc1cccn(Cc2c(Cl)cccc2Cl)c1=O)c1ccc(Cl)cc1Cl	.	.	-2	64*	16	.
O=C1NCCOCn2nncc2CC[C@H]1Cc1ccccc1	.	0	-13	.	.	.
COc1cccc(C(=O)Nc2ccc3c(c2)C(=O)N(C)[C@@H]2CC[C@@H](CC(=O)NCCCN4CCOCC4)O[C@H]2CO3)c1	1	0	15	.	.	6
C[C@H](CO)N1C[C@H](C)[C@@H](CN(C)S(=O)(=O)c2ccc(F)cc2)Oc2c(NC(=O)c3cnccn3)cccc2C1=O	-7	0	.	.	.	1
O=C(NCc1ccccc1)c1cc(C2CCCN(C(=O)C3CC3)C2)on1 (stereo unspecified)	-31	0	-3	-11	-25	-14
COc1ccc(-c2nc(-c3ccccn3)no2)cc1	86*	0	20	102*	83*	100*
COc1ccc2c3c([nH]c2c1)[C@H](CO)N(C(=O)c1cnccn1)CC31CCN(C(=O)c2cnccn2)CC1	1	1	.	.	.	-3
Cc1csc(NC(=O)c2ccc3ccccc3n2)n1	-30	0	-4	26	-44	-112
O=S(=O)(c1ccccc1)c1nc(NCc2ccccc2)sc1Cl	14	0	-3	16	25	6
CC(C)(C)OC(=O)NCc1ccc(CNC(=O)c2[nH]cnc2C(=O)Nc2ccccc2F)cc1	34	0	-4	54*	40	?

Screens deposited in PubChem by several laboratories.
